Results from ChEMBL document CHEMBL1275449, “Potent in vitro antifungal activities of naturally occurring acetylenic acids” (Antimicrob Agents Chemother, 2008).
Active and inactive are the calls of the source. The rule behind the calls is not given here.

Columns and labels:
Candida albicans [1] = assay: Antifungal activity against Candida albicans ATCC 60193 at 162.1 uM after 48 hrs by CLSI method; format: functional, organism-based
How it was run: (§1)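 Candida inocula came from 24–72-h SD agar colonies suspended in saline. They were diluted by OD630 standard curve into RPMI 1640 (0.2% dextrose, 0.03% glutamine, 0.165 M MOPS, pH 7.0) to 1.5 × 10³ CFU/ml. Compounds were run as 11 twofold dilutions in 20% DMSO-saline, in duplicate, at 35°C for 48 h, with OD530 read before and after. Percent growth at the top concentration, IC50, MIC, and MFC (SD agar plating) were derived.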

Trichophyton rubrum [2] = assay: Antifungal activity against Trichophyton rubrum ATCC MYA-4438 at 162.1 uM after 5 days by CLSI method; format: functional, organism-based
Aspergillus fumigatus [3] = assay: Antifungal activity against Aspergillus fumigatus ATCC 90906 after 48 h by CLSI method; conditions: ATCC 90906, 48 h
Pichia kudriavzevii [4] = assay: Antifungal activity against Candida krusei ATCC 6258 after 48 hrs by CLSI method; format: functional, organism-based; conditions: ATCC 6258, 48 h; how it was run: as §1
LLC-PK1 = assay: Cytotoxicity against pig LLC-PK1 cells up to 32 uM by neutral red method; format: cell-based, Sus scrofa
How it was run: (§2)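 Neutral red uptake cytotoxicity, top concentration 32 μM.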

Candida tropicalis = assay: Antifungal activity against Candida tropicalis ATCC 750 at 162.1 uM after 48 hrs by CLSI method; format: functional, organism-based
How it was run: (§3)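 Yeast suspensions made from 3-5 colonies off 24-72 h SD agar plates in saline. They were diluted by OD630 standard curve in RPMI 1640 (0.2% dextrose, 0.03% glutamine, 0.165 M MOPS, pH 7.0) to 1.5 × 10³ CFU/ml. Twofold dilutions (11 concentrations, 20% DMSO-saline) run in duplicate. OD530 read before and after 35°C, 48 h. Line values are top test concentrations; no-growth endpoints give MIC/MFC.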

Candida albicans [5] = assay: Antifungal activity against Fluconazole resistant Candida albicans isolate 1 at 162.1 uM after 48 hrs by CLSI method; format: functional, organism-based
How it was run: (§4)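 Candida in CLSI broth microdilution. Saline colony suspension set to 1.5 × 10³ CFU/ml (final) in MOPS-buffered RPMI 1640, pH 7.0. Test agent given as twofold serial dilutions in 20% DMSO-saline, duplicate wells. 35°C for 48 h. Growth read as OD530 before and after incubation. Percent inhibition scored at the highest test concentration.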

Aspergillus fumigatus [6] = assay: Antifungal activity against Aspergillus fumigatus ATCC 204305 after 48 h by CLSI method; conditions: ATCC 204305, 48 h
[7] = tested on: Trichophyton mentagrophytes; assay: Antifungal activity against Trichophyton mentagrophytes ATCC 9533 at 162.1 uM after 5 days by CLSI method; format: functional, organism-based
Candida albicans [8] = assay: Antifungal activity against Candida albicans ATCC 60193 after 48 hrs by CLSI method; format: functional, organism-based; conditions: ATCC 60193, 48 h
How it was run: (§5)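 CLSI broth microdilution. Colonies from 24–72 h SD agar suspended in saline and sized by OD630 standard curve. Inoculum 1.5 × 10³ CFU/ml (final) in RPMI 1640 (0.2% dextrose, 0.03% glutamine, 0.165 M MOPS, pH 7.0). Twofold dilutions (11 levels) from 20% DMSO-saline, in duplicate. 35°C for 48 h, OD530 read before and after. IC50 fitted from % growth. MIC: no detectable growth. MFC: subculture onto SD agar.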

Candida albicans [9] = assay: Antifungal activity against Candida albicans ATCC 90028 after 48 hrs by CLSI method; format: functional, organism-based; conditions: ATCC 90028, 48 h; how it was run: as §5
Candida albicans [10] = assay: Antifungal activity against Fluconazole resistant Candida albicans clinical isolate 1 after 48 hrs by CLSI method; format: functional, organism-based; how it was run: as §5
[11] = tested on: Trichophyton mentagrophytes; assay: Antifungal activity against Trichophyton mentagrophytes ATCC MYA-4439 at 162.1 uM after 5 days by CLSI method; format: functional, organism-based
KB = assay: Cytotoxicity against human KB cells up to 32 uM by neutral red method; format: cell-based; how it was run: as §2
Aspergillus flavus = assay: Antifungal activity against Aspergillus flavus ATCC 204304 at 162.1 uM after 48 hrs by CLSI method; format: functional, organism-based
SK-OV-3 = assay: Cytotoxicity against human SKOV3 cells up to 32 uM by neutral red method; format: cell-based; how it was run: as §2
Pichia kudriavzevii [12] = assay: Antifungal activity against Candida krusei ATCC 6258 at 162.1 uM after 48 hrs by CLSI method; format: functional, organism-based; how it was run: as §1
Candida albicans [13] = assay: Antifungal activity against Candida albicans ATCC 14053 after 48 hrs by CLSI method; format: functional, organism-based; conditions: ATCC 14053, 48 h; how it was run: as §5
Vero = assay: Cytotoxicity against African green monkey Vero cells up to 32 uM by neutral red method; format: cell-based; conditions: chlorocebus sabaeus; how it was run: as §2
Candida albicans [14] = assay: Antifungal activity against Candida albicans ATCC 200955 at 162.1 uM after 48 hrs by CLSI method; format: functional, organism-based; how it was run: as §1
Candida albicans [15] = assay: Antifungal activity against Candida albicans ATCC 200955 after 48 hrs by CLSI method; format: functional, organism-based; conditions: ATCC 200955, 48 h; how it was run: as §5
Aspergillus fumigatus [16] = assay: Antifungal activity against Aspergillus fumigatus ATCC 204305 at 162.1 uM after 48 hrs by CLSI method; format: functional, organism-based
Candida albicans [17] = assay: Antifungal activity against Fluconazole resistant Candida albicans isolate 17 at 162.1 uM after 48 hrs by CLSI method; format: functional, organism-based; how it was run: as §4
Trichophyton rubrum [18] = assay: Antifungal activity against Trichophyton rubrum ATCC 10218 at 162.1 uM after 5 days by CLSI method; format: functional, organism-based
Candida albicans [19] = assay: Antifungal activity against Candida albicans ATCC 14053 at 162.1 uM after 48 hrs by CLSI method; format: functional, organism-based
Aspergillus niger = assay: Antifungal activity against Aspergillus niger ATCC 16404 at 162.1 uM after 48 hrs by CLSI method; format: functional, organism-based
Cryptococcus neoformans [20] = assay: Antifungal activity against Cryptococcus neoformans ATCC 90113 at 162.1 uM after 72 hrs by CLSI method; format: functional, organism-based
How it was run: (§6)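 SD broth replaced RPMI because growth in RPMI was poor; other CLSI conditions were kept. Inoculum was 1.5 × 10³ CFU/ml from colonies on SD agar, checked by plating. Twofold serial dilutions (11 concentrations) in 20% DMSO-saline were tested in duplicate. OD530 was read before and after incubation at 35°C for 72 h. Percent growth gave IC50; the MIC is the lowest concentration with no detectable growth.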

Nakaseomyces glabratus = assay: Antifungal activity against Candida glabrata ATCC 90030 at 162.1 uM after 48 hrs by CLSI method; format: functional, organism-based; how it was run: as §1
Cryptococcus neoformans [21] = assay: Antifungal activity against Cryptococcus neoformans ATCC 66031 at 162.1 uM after 72 hrs by CLSI method; format: functional, organism-based; how it was run: as §6
Candida albicans [22] = assay: Antifungal activity against Candida albicans ATCC 90028 at 162.1 uM after 48 hrs by CLSI method; format: functional, organism-based; how it was run: as §1
BT-549 = assay: Cytotoxicity against human BT549 cells up to 32 uM by neutral red method; format: cell-based; how it was run: as §2
Candida albicans [23] = assay: Antifungal activity against Candida albicans ATCC 32354 at 162.1 uM after 48 hrs by CLSI method; format: functional, organism-based; how it was run: as §1
Candida albicans [24] = assay: Antifungal activity against Candida albicans ATCC 32354 after 48 hrs by CLSI method; format: functional, organism-based; conditions: ATCC 32354, 48 h; how it was run: as §5
SK-MEL = assay: Cytotoxicity against human SK-MEL cells up to 32 uM by neutral red method; format: cell-based; how it was run: as §2
Aspergillus fumigatus [25] = assay: Antifungal activity against Aspergillus fumigatus ATCC 90906 at 162.1 uM after 48 hrs by CLSI method; format: functional, organism-based
Candida parapsilosis = assay: Antifungal activity against Candida parapsilosis ATCC 22019 at 162.1 uM after 48 hrs by CLSI method; format: functional, organism-based; how it was run: as §3
[26] = tested on: Trichophyton mentagrophytes; assay: Antifungal activity against Trichophyton mentagrophytes ATCC MYA-4439 by CLSI method; format: functional, organism-based
How it was run: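 Growth scraped from 1- to 6-week-old potato dextrose slants and filtered through Miracloth. Diluted in 5% Alamar blue-RPMI 1640 (MOPS pH 7.0) to 2.7 × 10⁴ CFU/ml. Eleven twofold dilutions in duplicate. Fluorescence at 544 nm excitation/590 nm emission read before and after 35°C, 5 days. IC50 fitted from percent growth. MIC taken as no detectable growth; MFC from clear or blue wells plated on PD agar.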

Candida albicans [27] = assay: Antifungal activity against Fluconazole resistant Candida albicans clinical isolate 17 after 48 hrs by CLSI method; format: functional, organism-based; how it was run: as §5

CCCCCCCCCCCCCC#CCCCCC(=O)O [6-ICOSYNOIC ACID]
Activity (Candida albicans [1]): inactive
Activity (Trichophyton rubrum [2]): inactive
IC50 (Aspergillus fumigatus [3]): 81 µM
IC50 (Pichia kudriavzevii [4]): 106 µM
Activity (LLC-PK1): Non-toxic
Activity (Candida tropicalis): inactive
Activity (Candida albicans [5]): inactive
IC50 (Aspergillus fumigatus [6]): 32.3 µM
Activity [7]: inactive
IC50 (Candida albicans [8]): 81 µM
IC50 (Candida albicans [9]): 67.3 µM
IC50 (Candida albicans [10]): 86.6 µM
Activity [11]: inactive
Activity (KB): Non-toxic
Activity (Aspergillus flavus): inactive
Activity (SK-OV-3): Non-toxic
Activity (Pichia kudriavzevii [12]): inactive
IC50 (Candida albicans [13]): > 162 µM
Activity (Vero): Non-toxic
Activity (Candida albicans [14]): inactive
IC50 (Candida albicans [15]): 53.4 µM
Activity (Aspergillus fumigatus [16]): inactive
Activity (Candida albicans [17]): inactive
Activity (Trichophyton rubrum [18]): inactive
Activity (Candida albicans [19]): inactive
Activity (Aspergillus niger): inactive
Activity (Cryptococcus neoformans [20]): inactive
Activity (Nakaseomyces glabratus): inactive
Activity (Cryptococcus neoformans [21]): inactive
Activity (Candida albicans [22]): inactive
Activity (BT-549): Non-toxic
Activity (Candida albicans [23]): inactive
IC50 (Candida albicans [24]): > 162 µM
Activity (SK-MEL): Non-toxic
Activity (Aspergillus fumigatus [25]): inactive
Activity (Candida parapsilosis): inactive
IC50 [26]: > 162 µM
IC50 (Candida albicans [27]): 55 µM
